Test results taken from ChEMBL document CHEMBL1125138, “1,3-Dialkyl-3-acyltriazenes, a novel class of antineoplastic alkylating agents” (J Med Chem, 1990).

Assays:
NCI-H358 = experiment: Evaluated for the inhibitory concentration required to cause growth inhibition of H358M cell line of lung using the Microculture Tetrazolium (MTT) Cytotoxicity Assay; assay type: functional, cell-based; settings: Homo sapiens
How it was run: (§1)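 MTT microculture tetrazolium growth assay on human cell lines and normal fibroblasts. Cells seeded at 1000 cells/well, with compound added 24 h after plating. Cultures then incubated a further 6 days at 37 °C before MTT read-out of growth versus untreated cells.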

OVCAR-3 = experiment: Evaluated for the inhibitory concentration required to cause growth inhibition of OVCAR-3 ovarian cell line using the MTT Cytotoxicity Assay; assay type: functional, cell-based; settings: Homo sapiens; how it was run: as §1
A704 = experiment: Evaluated for the inhibitory concentration required to cause growth inhibition of A704Rem- renal cell line using the MTT Cytotoxicity Assay; assay type: functional, cell-based; settings: Homo sapiens; how it was run: as §1
NCI-H460 = experiment: Evaluated for the inhibitory concentration required to cause growth inhibition of H460 cell line of lung using the Microculture Tetrazolium (MTT) Cytotoxicity Assay; assay type: functional, cell-based; settings: Homo sapiens; how it was run: as §1
[1] = Evaluated for the antineoplastic activity against amelanotic melanoma tumor xenograft in nude mice after injecting intraperitoneally at a dose of 120 mg/kg; assay type: functional, Mus musculus; settings: route intraperitoneal
NCI-H23 = experiment: Evaluated for the inhibitory concentration required to cause growth inhibition of H23 cell line of lung using the Microculture Tetrazolium (MTT) Cytotoxicity Assay; assay type: functional, cell-based; settings: Homo sapiens; how it was run: as §1
[2] = tested on: MAR BEL fibroblasts cell line; experiment: Evaluated for the inhibitory concentration required to cause growth inhibition of MAR BEL fibroblasts cell line using the MTT Cytotoxicity Assay; assay type: functional, cell-based; settings: Homo sapiens; how it was run: as §1
L1210 [3] = experiment: Evaluated for the antineoplastic activity against L1210 leukemia tumor […] after administering intra peritoneally at a dose of 30 mg/kg; assay type: functional, Mus musculus
How it was run: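 Mice bearing L1210 leukemia dosed intraperitoneally once daily for 5 successive days (five injections). Activity reported as % T/C at each dose. Performed under the NCI Developmental Therapeutics Program.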

CCD 19Lu = experiment: Evaluated for the inhibitory concentration required to cause growth inhibition of CCD-19Lu fibroblasts cell line using the MTT Cytotoxicity Assay; assay type: functional, cell-based; settings: Homo sapiens; how it was run: as §1
NCI-H322M = experiment: Evaluated for the inhibitory concentration required to cause growth inhibition of H322M cell line of lung using the Microculture Tetrazolium (MTT) Cytotoxicity Assay; assay type: functional, cell-based; settings: Homo sapiens; how it was run: as §1
OVCAR-4 = experiment: Evaluated for the inhibitory concentration required to cause growth inhibition of OVCAR-4 ovarian cell line using the MTT Cytotoxicity Assay; assay type: functional, cell-based; settings: Homo sapiens; how it was run: as §1
[4] = Evaluated for the antineoplastic activity against M5 sarcoma tumor xenograft in nude mice after administering Intra peritoneally at 4-day interval at a dose of 60 mg/kg; assay type: functional, Mus musculus
How it was run: (§2)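 M5 sarcoma-bearing mice given four intraperitoneal injections at 4-day intervals. Activity reported as % T/C per dose. Performed under the NCI Developmental Therapeutics Program.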

Malme-3M = experiment: Evaluated for the inhibitory concentration required to cause growth inhibition of MALME-3M melanoma cell line using the MTT Cytotoxicity Assay; assay type: functional, cell-based; settings: Homo sapiens; how it was run: as §1
[5] = Evaluated for the antineoplastic activity against amelanotic melanoma tumor xenograft in nude mice after injecting intraperitoneally at a dose of 60 mg/kg; assay type: functional, Mus musculus; settings: route intraperitoneal
NCI-H522 (Homo sapiens) = experiment: Evaluated for the inhibitory concentration required to cause growth inhibition of H522 cell line of lung using the Microculture Tetrazolium (MTT) Cytotoxicity Assay
SK-MEL-5 = experiment: Evaluated for the inhibitory concentration required to cause growth inhibition of SK-MEL-5 melanoma cell line using the MTT Cytotoxicity Assay; assay type: functional, cell-based; settings: Homo sapiens; how it was run: as §1
LOX IMVI = experiment: Evaluated for the inhibitory concentration required to cause growth inhibition of LOX melanoma cell line using the MTT Cytotoxicity Assay; assay type: functional, cell-based; settings: Homo sapiens; how it was run: as §1
TE-671 = experiment: Evaluated for the inhibitory concentration required to cause growth inhibition of TE-671 cell line of central nervous system (CNS)using the MTT Cytotoxicity Assay; assay type: functional, cell-based; settings: Homo sapiens; how it was run: as §1
A-427 = experiment: Evaluated for the inhibitory concentration required to cause growth inhibition of A427Mer- cell line of lung using the MTT Cytotoxicity Assay; assay type: functional, cell-based; settings: Homo sapiens; how it was run: as §1
HOS-TE85 = experiment: Evaluated for the inhibitory concentration required to cause growth inhibition of TE85Mer+ sarcoma cell line using the MTT Cytotoxicity Assay; assay type: functional, cell-based; settings: Homo sapiens; how it was run: as §1
[6] = Evaluated for the antineoplastic activity against M5 sarcoma tumor xenograft in nude mice after administering Intra peritoneally at 4-day interval at a dose of 7.5 mg/kg; assay type: functional, Mus musculus; how it was run: as §2
NCI/ADR-RES = experiment: Evaluated for the inhibitory concentration required to cause growth inhibition of MCF-7ADR breast cell line using the MTT Cytotoxicity Assay; assay type: functional, cell-based; settings: Homo sapiens; how it was run: as §1
[7] = Evaluated for the antineoplastic activity against M5 sarcoma tumor xenograft in nude mice after administering Intra peritoneally at 4-day interval at a dose of 30 mg/kg; assay type: functional, Mus musculus; how it was run: as §2
WiDr = experiment: Evaluated for the inhibitory concentration required to cause growth inhibition of WiDR colon cell line using the MTT Cytotoxicity Assay; assay type: functional, cell-based; settings: Homo sapiens
How it was run: (§3)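 MTT cell-growth assay in human cell lines: cells harvested and seeded at 1000 cells/well in 96-well plates. Compound added after 24 h, then cultures incubated a further 6 days at 37 °C. Growth measured with and without agent.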

RPMI-7951 = experiment: Evaluated for the inhibitory concentration required to cause growth inhibition of RPMI7951 melanoma cell line using the MTT Cytotoxicity Assay; assay type: functional, cell-based; settings: Homo sapiens; how it was run: as §1
[8] = Evaluated for the antineoplastic activity against amelanotic melanoma tumor xenograft in nude mice after injecting intraperitoneally at a dose of 30 mg/kg; assay type: functional, Mus musculus; settings: route intraperitoneal
NCI-H125 = experiment: Evaluated for the inhibitory concentration required to cause growth inhibition of H125 cell line of lung using the Microculture Tetrazolium (MTT) Cytotoxicity Assay; assay type: functional, cell-based; settings: Homo sapiens; how it was run: as §1
[9] = Evaluated for the antineoplastic activity against M5 sarcoma tumor xenograft in nude mice after administering Intra peritoneally at 4-day interval at a dose of 15 mg/kg; assay type: functional, Mus musculus; how it was run: as §2
U-251 = experiment: Evaluated for the inhibitory concentration required to cause growth inhibition of U251 cell line of central nervous system (CNS) using the MTT Cytotoxicity Assay; assay type: functional, cell-based; settings: Homo sapiens; how it was run: as §3
DOD-1 = experiment: Evaluated for the inhibitory concentration required to cause growth inhibition of DOD-1 breast cell line using the MTT Cytotoxicity Assay; assay type: functional, cell-based; settings: Homo sapiens; how it was run: as §1
A 172 = experiment: Evaluated for the inhibitory concentration required to cause growth inhibition of A172Mer- cell line of central nervous system (CNS) using the MTT Cytotoxicity Assay; assay type: functional, cell-based; settings: Homo sapiens; how it was run: as §1
L1210 [10] = experiment: Evaluated for the antineoplastic activity against L1210 leukemia tumor […] after administering intra peritoneally at a dose of 15 mg/kg; assay type: functional, Mus musculus
A549 = experiment: Evaluated for the inhibitory concentration required to cause growth inhibition of A549Rem- cell line of lung using the MTT Cytotoxicity Assay; assay type: functional, cell-based; settings: Homo sapiens; how it was run: as §1
A498 = experiment: Evaluated for the inhibitory concentration required to cause growth inhibition of A498Rem- renal cell line using the MTT Cytotoxicity Assay; assay type: functional, cell-based; settings: Homo sapiens; how it was run: as §1
MCF7 = experiment: Evaluated for the inhibitory concentration required to cause growth inhibition of MCF-7 breast cell line using the MTT Cytotoxicity Assay; assay type: functional, cell-based; settings: Homo sapiens; how it was run: as §1
A673 = experiment: Evaluated for the inhibitory concentration required to cause growth inhibition of A673Mer+ sarcoma cell line using the MTT Cytotoxicity Assay; assay type: functional, cell-based; settings: Homo sapiens; how it was run: as §1
P388 [11] = experiment: Evaluated in vivo for antineoplastic activity against P388 murine leukemia tumor […] after administering intra peritoneal injection at a dose of 26.25 mg/kg; assay type: functional, Mus musculus
How it was run: (§4)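 P388 leukemia-bearing mice, run through the NCI Developmental Therapeutics Program. Compound given ip once daily on 5 consecutive days. Activity read out as % T/C.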

P388 [12] = experiment: Evaluated in vivo for antineoplastic activity against P388 murine leukemia tumor […] after administering intra peritoneal injection at a dose of 52.5 mg/kg; assay type: functional, Mus musculus; how it was run: as §4
P388 [13] = experiment: Evaluated in vivo for antineoplastic activity against P388 murine leukemia tumor […] after administering intra peritoneal injection at a dose of 13.12 mg/kg; assay type: functional, Mus musculus; how it was run: as §4
P388 [14] = experiment: Evaluated in vivo for antineoplastic activity against P388 murine leukemia tumor […] after administering intra peritoneal injection on each of 5 consecutive days at a dose of 30.0 mg/kg; assay type: functional, Mus musculus; how it was run: as §4

| Compound | IC50 (NCI-H358) | IC50 (OVCAR-3) | IC50 (A704) | IC50 (NCI-H460) | IC50 (NCI-H23) | IC50 [2] | IC50 (CCD 19Lu) | IC50 (NCI-H322M) | IC50 (OVCAR-4) | IC50 (Malme-3M) | IC50 (NCI-H522 (Homo sapiens)) | IC50 (SK-MEL-5) | IC50 (LOX IMVI) | IC50 (TE-671) | IC50 (A-427) | IC50 (HOS-TE85) | IC50 (NCI/ADR-RES) | IC50 (WiDr) | IC50 (RPMI-7951) | IC50 (NCI-H125) | also measured |
| --- | --- | --- | --- | --- | --- | --- | --- | --- | --- | --- | --- | --- | --- | --- | --- | --- | --- | --- | --- | --- | --- |
| CCOC(=O)N(C)/N=N\C | 80 µM | 60 µM | 55 µM | 65 µM | 20 µM | 75 µM | 62 µM | 42 µM | 40 µM | 22 µM | 18 µM | 20 µM | 22 µM | 48 µM | 7 µM | 37 µM | 34 µM | 45 µM | 35 µM | 44 µM | T/C [1]: 191%; T/C (L1210 [3]): 142%; T/C [4]: 168%; T/C [5]: 147%; T/C [6]: 131%; T/C [7]: 158%; T/C [8]: 132%; T/C [9]: 140%; IC50 (U-251): 28 µM; IC50 (DOD-1): 44 µM; IC50 (A 172): 20 µM; T/C (L1210 [10]): 133%; IC50 (A549): 45 µM; IC50 (A498): 35 µM; IC50 (MCF7): 27 µM; IC50 (A673): 75 µM |
| CC(=O)N(C)/N=N\CCCl | 60 µM | 25 µM | 26 µM | 60 µM | 20 µM | 44 µM | 60 µM | 32 µM | 18 µM | 25 µM | 18 µM | 15 µM | 8 µM | 50 µM | 12 µM | 18 µM | 24 µM | 15 µM | 17 µM | 42 µM | IC50 (U-251): 18 µM; T/C (P388 [11]): 217%; IC50 (DOD-1): 26 µM; IC50 (A 172): 20 µM; IC50 (A549): 26 µM; T/C (P388 [12]): 257%; IC50 (A498): 18 µM; IC50 (MCF7): 15 µM; T/C (P388 [13]): 157%; IC50 (A673): 35 µM |
| CCOC(=O)N(C)/N=N\CCCl | 50 µM | 26 µM | 18 µM | 50 µM | 16 µM | 46 µM | 45 µM | 14 µM | 26 µM | 15 µM | 10 µM | 10 µM | 2.4 µM | 34 µM | 11 µM | 26 µM | 17 µM | 13 µM | 13 µM | 30 µM | T/C (P388 [14]): 175%; IC50 (U-251): 8 µM; IC50 (DOD-1): 20 µM; IC50 (A 172): 18 µM; IC50 (A549): 14 µM; IC50 (A498): 16 µM; IC50 (MCF7): 16 µM; IC50 (A673): 20 µM |
